From the RNAGym collection of RNA variant scans (doi:10.1101/gad.245936.114)
This sample holds only a part of the variants without activity.

B1: tRNA (parent)
chain: CUCUCGGUAGCCAAGUUGGUUUAAGGCGCAAGACUUUAAUUUAUCACUACGAAAUCUUGAGAUCGGGCGUUCGACUCGCCCCCGGGAGAUUUUUUCCUCGAGCAA

Variants of: B1
Assay: nonsense suppression (GFP-seq) (ratio to wild type); higher = more function; SUP4oc tRNA, yeast GFP reporter sort-seq
In short: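 Sorted GFP/RFP bins of yeast were each Illumina-sequenced with a phred ≥30 cutoff; the cells held a genome-integrated ochre-suppressor tRNA variant from a library with ~3% random mutations, a galactose-driven GFP ochre reporter, and RFP. Culture was in raffinose/galactose medium containing 80 mg/L adenine. Nonsense suppression, termed GFPSEQ, is the median GFP/RFP of the bins weighted by each variant's estimated cell share per bin, relative to the unmutated parent tRNA, for variants reaching ≥100 reads and ≥30 cells.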
A9C C29U showed a nonsense suppression of 0.751.
With A9G U16A U55C the nonsense suppression was 0.188.
Variant A9C U21A A31G U71C has a nonsense suppression of at most 0.026.
Variant U8G U57C has a nonsense suppression of at most 0.026.
With U8C U16A A30C A54C the nonsense suppression was at most 0.026.
In the case of G7C A31C G32C, the nonsense suppression is reported as at most 0.026.
Variant A9G C72U has a nonsense suppression of 0.0591.
A9G C72A showed a nonsense suppression of 0.0268.
G7A U76C G88U showed a nonsense suppression of at most 0.026.
For G6U U57A, the nonsense suppression was at most 0.026.
Variant G7C U57A has a nonsense suppression of at most 0.026.
In the case of A9G U71C, the nonsense suppression is reported as 0.0266.
With G7A A13U U58G G86C the nonsense suppression was at most 0.026.
Variant A9G A54U U70C has a nonsense suppression of at most 0.026.
With G7A G25U the nonsense suppression was at most 0.026.
For G7A U20G C34U U57C C64A C79U G88C, the nonsense suppression was at most 0.026.
Work on A9C A54U yielded a nonsense suppression of 1.21.
With A9G C75U the nonsense suppression was 1.17.
Variant A9G C75A has a nonsense suppression of 0.762.
In the case of G6C U71A, the nonsense suppression is reported as at most 0.026.
A9C U20C C75A gave a nonsense suppression of 0.566.
Variant A9G U22A has a nonsense suppression of 0.212.
In the case of A9G U22C, the nonsense suppression is reported as 0.323.
A9G U22G gave a nonsense suppression of 0.254.
Variant U8A A24C C79G has a nonsense suppression of at most 0.026.
Work on G7C A60U G61A C82G yielded a nonsense suppression of 0.0263.
In the case of G6A A24G C27A C29G, the nonsense suppression is reported as at most 0.026.
A9G G61U C75G gave a nonsense suppression of 1.12.
G7C U55C gave a nonsense suppression of 0.0823.
G6A U8G gave a nonsense suppression of at most 0.026.
In the case of G7C U35G A62C, the nonsense suppression is reported as at most 0.026.
In the case of G6A A31C A60C C72A G86A, the nonsense suppression is reported as at most 0.026.
Variant U8A U57C A74C G78U G85U A87U has a nonsense suppression of at most 0.026.
A9U C12G U35G C72A showed a nonsense suppression of at most 0.026.
Variant U8A G67C U71G has a nonsense suppression of at most 0.026.
In the case of G7A U20G, the nonsense suppression is reported as at most 0.026.
A9G U76A gave a nonsense suppression of 0.103.
With G6A C79U G88C the nonsense suppression was at most 0.026.
U8C C80G showed a nonsense suppression of at most 0.026.
A9U A13U showed a nonsense suppression of 0.819.
Work on A9C U76C yielded a nonsense suppression of 0.929.
For U8G G67C G85C, the nonsense suppression was at most 0.026.
Variant G7U U21A G78A C79A has a nonsense suppression of at most 0.026.
Variant G6A G10A G19C A54U G73C G88U has a nonsense suppression of at most 0.026.
With U8A A54U U76C A87C the nonsense suppression was at most 0.026.
Variant U8A A13G has a nonsense suppression of at most 0.026.
Work on A9C A31G yielded a nonsense suppression of 0.857.
Work on G6A A24G yielded a nonsense suppression of 0.0293.
In the case of G6A A24U, the nonsense suppression is reported as 0.0308.
In the case of A9C G18A A31C A54C A62U G69C G88C, the nonsense suppression is reported as at most 0.026.
With G7A U16G G26C U71G the nonsense suppression was at most 0.026.
In the case of U8G A13G G61C C68G C82G, the nonsense suppression is reported as at most 0.026.
U8G G18C G59A showed a nonsense suppression of at most 0.026.
Work on U8A G32A yielded a nonsense suppression of at most 0.026.
With A9G C27U the nonsense suppression was 0.0421.
With A9G C27G the nonsense suppression was at most 0.026.
With U8C U20A the nonsense suppression was 0.0281.
Work on U8A G26C A31U U55A U71A yielded a nonsense suppression of at most 0.026.
Work on A9G C29U C75G yielded a nonsense suppression of 0.252.
G6U U58G U76C C80G showed a nonsense suppression of at most 0.026.
In the case of G7U G32A A33C C83A A89G, the nonsense suppression is reported as at most 0.026.
For A9C G73A, the nonsense suppression was 0.215.
In the case of G7A C81G, the nonsense suppression is reported as at most 0.026.
A9U C72G showed a nonsense suppression of 0.0446.
For G7A A30U, the nonsense suppression was 0.0309.
G6U U70C gave a nonsense suppression of at most 0.026.
In the case of U8C U35G U71A, the nonsense suppression is reported as at most 0.026.
G7U G65A U76A showed a nonsense suppression of at most 0.026.
With G7C C29G A30G G61U U70C G85C the nonsense suppression was at most 0.026.
In the case of U8A A60C G73U A87C, the nonsense suppression is reported as at most 0.026.
U8C A54C gave a nonsense suppression of 0.0833.
With A9C C11A C75A the nonsense suppression was at most 0.026.
Variant A9C A87G has a nonsense suppression of 0.649.
For U8G G26A C56U C64G G66U G78U A89U, the nonsense suppression was at most 0.026.
G6C C12G C72G C75U G85C showed a nonsense suppression of at most 0.026.
With G7A G61A the nonsense suppression was at most 0.026.
G7A U17C A24G G32U U71C A87U gave a nonsense suppression of at most 0.026.
Work on G7C C12A U71G U76C G88A yielded a nonsense suppression of at most 0.026.
Variant G7U C27U U35A A74C has a nonsense suppression of at most 0.026.
In the case of U8A A9G U58A C72G C79A, the nonsense suppression is reported as at most 0.026.
Variant U8C A31G has a nonsense suppression of 0.0327.
Variant A9G C29U has a nonsense suppression of 0.2.
Variant A9G A30G has a nonsense suppression of 0.466.
With A9G A30U the nonsense suppression was 0.163.
Variant G7A G86U has a nonsense suppression of at most 0.026.
Variant G7U C82A has a nonsense suppression of 1.02.
For G7A G26U, the nonsense suppression was at most 0.026.
Work on G7C A33U G73A yielded a nonsense suppression of at most 0.026.
With A9C U20A the nonsense suppression was 0.183.
G6U A60G G61A G65C gave a nonsense suppression of at most 0.026.
A9G A54C gave a nonsense suppression of 0.207.
For A9G A54U, the nonsense suppression was 0.196.
In the case of A9G A13U A74C, the nonsense suppression is reported as at most 0.026.
In the case of A9C C34G, the nonsense suppression is reported as at most 0.026.
G7U G32A A60C A74G gave a nonsense suppression of at most 0.026.
G7U A54U U63C G88U gave a nonsense suppression of at most 0.026.
Variant A9G U17C U22C has a nonsense suppression of 0.133.
G6U C81A gave a nonsense suppression of at most 0.026.
G7U U22A gave a nonsense suppression of at most 0.026.
Work on G6C C34G A54U yielded a nonsense suppression of at most 0.026.
Work on A9G A31G yielded a nonsense suppression of 0.259.
With A9G A33U C34G U71A the nonsense suppression was at most 0.026.
Variant U8G C29G G84A has a nonsense suppression of at most 0.026.
U8G G25U A54U U70G G73C gave a nonsense suppression of at most 0.026.
A9C U21C A24U U63A G69U gave a nonsense suppression of at most 0.026.
For G7C G10A C68G, the nonsense suppression was at most 0.026.
Variant G6C G15A has a nonsense suppression of at most 0.026.
A9C G61C G73C showed a nonsense suppression of at most 0.026.
Variant U8G C27U has a nonsense suppression of at most 0.026.
With G7C C29G the nonsense suppression was at most 0.026.
A9U C11G C68A gave a nonsense suppression of at most 0.026.
U8A G85U gave a nonsense suppression of 0.071.
In the case of G6A C29G A62C C75G, the nonsense suppression is reported as at most 0.026.
For A9C A30U, the nonsense suppression was 0.0886.
In the case of A9C A30G, the nonsense suppression is reported as 0.171.
In the case of G7A C11U U35A A54C C64U C83G, the nonsense suppression is reported as at most 0.026.
G7U G19U showed a nonsense suppression of at most 0.026.
A9G G28A G61A gave a nonsense suppression of 1.24.
U8A U57G C82A gave a nonsense suppression of at most 0.026.
Variant U8C G28C has a nonsense suppression of 0.0327.
With A9C G61C the nonsense suppression was 0.791.
Variant U8A U16G has a nonsense suppression of 0.0647.
G6U C80U showed a nonsense suppression of at most 0.026.
Variant G7U C79A G85U G86U G88U has a nonsense suppression of at most 0.026.
For A9C U17G, the nonsense suppression was 0.595.
With G6C A14G A60C G65U C79G G86C the nonsense suppression was at most 0.026.
In the case of A9U A60U, the nonsense suppression is reported as 0.0653.
Work on G7C G73U yielded a nonsense suppression of at most 0.026.
Work on G7A G10U U20A U35G U57G U63C yielded a nonsense suppression of at most 0.026.
For A9C C12U, the nonsense suppression was 0.186.
With A9U A30G the nonsense suppression was 0.0995.
Work on G7A A60G yielded a nonsense suppression of 0.053.
In the case of U8G G88A, the nonsense suppression is reported as 0.228.
For G6A G19C G67C A87G, the nonsense suppression was at most 0.026.
In the case of G6A A62U, the nonsense suppression is reported as at most 0.026.
In the case of A9G U21A, the nonsense suppression is reported as 0.36.
Variant A9U A14U has a nonsense suppression of 0.0588.
For U8A A30U, the nonsense suppression was 0.0393.
In the case of U8A A30G, the nonsense suppression is reported as 0.0404.
In the case of A9C C68U G78C, the nonsense suppression is reported as 0.0334.
Work on A9U C12A A13C C72U C79A yielded a nonsense suppression of at most 0.026.
In the case of A9U C11U G32C C34G A54U, the nonsense suppression is reported as at most 0.026.
G6U U20A C83G gave a nonsense suppression of 0.186.
With G7A G59A U71G G73A G84A G85U the nonsense suppression was at most 0.026.
A9C C75A gave a nonsense suppression of 0.938.
In the case of A9C U22G, the nonsense suppression is reported as 0.878.
With A9C U22A the nonsense suppression was 0.709.
For G6C U20A, the nonsense suppression was at most 0.026.
Variant G6C U20G has a nonsense suppression of at most 0.026.
A9G U63C showed a nonsense suppression of 0.772.
Variant A9G U63A has a nonsense suppression of 0.836.
U8A A13U G19A A62G G67A U71C showed a nonsense suppression of at most 0.026.
Variant G7C A14G U22A A24U G85C has a nonsense suppression of at most 0.026.
In the case of G6U U76G, the nonsense suppression is reported as at most 0.026.
With A9C U21C A62C C77A the nonsense suppression was at most 0.026.
Variant A9G A23G U70G A89G has a nonsense suppression of at most 0.026.
For U8C G84U, the nonsense suppression was at most 0.026.
With U8C A9U C34G C68U the nonsense suppression was at most 0.026.
For G6A G7U A54C, the nonsense suppression was at most 0.026.
With A9U C12U the nonsense suppression was 0.29.
Variant G7U G85U has a nonsense suppression of at most 0.026.
Variant A9C U20G U21G G86A has a nonsense suppression of at most 0.026.
A9G A13C C34G U63A C81G G84A G86U showed a nonsense suppression of at most 0.026.
A9G A14G gave a nonsense suppression of 0.0311.
With A9C A13U A60U the nonsense suppression was 1.16.
In the case of G7A A23C C56G, the nonsense suppression is reported as at most 0.026.
In the case of U8C A31C A54U G85A G88A, the nonsense suppression is reported as at most 0.026.
